System: UDP-glucuronosyltransferase (UGT)
Assay type: in vitro ADME, human
Details: 100 μM, HLM

| Compound | inhibition of UGT activity, parent versus methylated analogue, in words |
| --- | --- |
| COc1cc(O)c2c(c1)O[C@H](c1ccc(O)c3c1[C@@H](CO)[C@H](c1ccc(O)c(OC)c1)O3)[C@@H](O)C2=O [compound 12, 7-O-Methylisosilychristin] | more potent than isosilychristin (11) |

System: hepatitis C virus (JFH-1)
Assay type: cell-based
Details: Huh7.5.1 cells infected with JFH-1 (MOI 0.05), HCV core protein at 72 h
Summary of the method: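 Huh7.5.1 cells (150,000 per well) were plated and infected with JFH-1 the next day at 0.05 focus forming units per cell. After 5 h the inoculum was replaced with fresh medium containing test compound at three concentrations chosen from the 72 h ATP-based cytotoxicity data. Lysates were harvested 72 h later, loaded at equal total protein, and probed for HCV core by Western blot.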

| Compound | anti-HCV activity upon methylation relative to the corresponding parent compound |
| --- | --- |
| COc1cc(O)c2c(c1)O[C@H](c1ccc3c(c1)O[C@@H](c1ccc(O)c(OC)c1)[C@H](CO)O3)[C@@H](O)C2=O [compound 4, 7-O-Methylsilybin B] | reduced |
| COc1cc(O)c2c(c1)O[C@H](c1cc(O)c3c(c1)[C@@H](CO)[C@H](c1ccc(O)c(OC)c1)O3)[C@@H](O)C2=O [compound 10, 7-O-Methylsilychristin] | improved anti-HCV activity |
| COc1cc(O)c2c(c1)O[C@H](c1ccc3c(c1)O[C@@H](CO)[C@H](c1ccc(O)c(OC)c1)O3)[C@@H](O)C2=O [compound 8, 7-O-Methylisosilybin B] | slight enhancement |
| COc1cc(O)c2c(c1)O[C@H](c1ccc3c(c1)O[C@H](c1ccc(O)c(OC)c1)[C@@H](CO)O3)[C@@H](O)C2=O [compound 2, 7-O-Methylsilybin A] | retained |
| COc1cc(O)c2c(c1)O[C@H](c1ccc3c(c1)O[C@H](CO)[C@@H](c1ccc(O)c(OC)c1)O3)[C@@H](O)C2=O [compound 6, 7-O-Methylisosilybin A] | reduced |
| COc1cc(O)c2c(c1)O[C@H](c1ccc(O)c3c1[C@@H](CO)[C@H](c1ccc(O)c(OC)c1)O3)[C@@H](O)C2=O [compound 12, 7-O-Methylisosilychristin] | improved anti-HCV activity |

— publication PMC3855444 (Bioorganic & medicinal chemistry, 2013)
